High-throughput results (PubChem)
T cell HTS – T cell immune modulation candidate. AID 2052. response (vesicle binding), % at 7 µM. 2C CD8+ T cell-vesicle binding, flow cytometry; active compounds read low. hit rate 0.068% among 330,000;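 active = response, share of CD8 T cells binding vesicles, and their 90th percentile fluorescence all below set limits, cut at about 80% in these data, passing the limit was not always enough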;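 note: values below 100% mean blocked vesicle binding to the CD8+ T cells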
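Material: 2C TCR transgenic mouse naive CD8+ T cells, MACS-purified. Also added: QL9-charged Drosophila Ld/ICAM-1/B7-1 vesicles. Timing: binding 1.5 h at 37 °C. Measured by: high-throughput flow cytometry with anti-B7-1 and anti-CD8 staining. Read-out: percent CD8+ FL2 mean versus row control. Controls: Unloaded micro-vesicles (low), QL9 vesicles with 0.7% DMSO (high).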
NTR1 ag – agonists of human neurotensin receptor NTR1 | hit rate 0.17% among 330,000 | activation, % at 20 µM | P30989 | NTR1-U2OS beta-arrestin-GFP spot imaging, agonist mode;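 active = activation at or above 40% of the spot to cytoplasm intensity ratio, with at least 20 cells analyzed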;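 note: 0% = DMSO without peptide and 100% = 100 nM NTR1 peptide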
Target sequence (P30989 whole entry, looked up): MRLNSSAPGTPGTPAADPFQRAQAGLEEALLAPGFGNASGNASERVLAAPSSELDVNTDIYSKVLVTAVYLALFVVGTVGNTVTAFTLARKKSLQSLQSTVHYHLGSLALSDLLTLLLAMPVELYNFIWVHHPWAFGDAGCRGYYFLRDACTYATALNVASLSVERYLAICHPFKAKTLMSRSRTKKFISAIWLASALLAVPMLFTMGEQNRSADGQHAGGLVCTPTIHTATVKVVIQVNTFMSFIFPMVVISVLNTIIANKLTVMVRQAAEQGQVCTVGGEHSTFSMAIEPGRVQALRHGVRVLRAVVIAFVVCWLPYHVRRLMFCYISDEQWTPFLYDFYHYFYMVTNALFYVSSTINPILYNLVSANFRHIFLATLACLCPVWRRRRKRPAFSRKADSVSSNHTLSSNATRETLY
Xi reactivation – reactivates the inactive X chromosome in mouse fibroblasts. XiGFP mouse fibroblasts, % GFP-positive cells imaging, 3 d; cells co-treated with 5-aza-dC sensitizer; scaled so ellipticine positive control = 100%. activation, % at 7.58 µM. hit rate 0.055% among 360,000. AID 743238;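 active = mean normalized replicate activation at least 10% and every replicate at or above 10%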;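 note: 0% = median of on-plate neutral control wells and 100% = ellipticine 6 µM median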
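Assay system: SV40-immortalized XiGFP fibroblast cells, line 68-5-11; buffer or medium: DMEM plus 5-aza-dC sensitizer; compound: one concentration, pinned; timing: compounds 3 days, fix/stain 15 min at room temperature; benchmarks: positive control ellipticine, 6 µM final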
beta cell repl – induces beta-cell replication in MIN6 cells; MIN6 cells proliferation, ATPlite luminescence, 48 h; cells starved in 0.2% serum; 100% = growth in 10% serum; proliferation, % at 10 µM; hit rate 0.29% among 330,000; AID 2380;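 active = compounds whose signal lies at least 3.5 SD above the mean of all wells on their plate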;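 note: 0% = DMSO-treated cells in low-serum medium and 100% = 10% serum control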
V-ATPase pHluor – alters yeast V-ATPase proton transport; response, % at 10 µM; AID 504577; hit rate 0.37% among 350,000; S. cerevisiae, pHLuorin cytosolic pH fluorescence; in the data active = response mostly above about 7.3%, no sharp cut-off; inactive = mostly below about 5.4%; note: actives read high
Arrestin-AP2 inh – blocks beta-arrestin peptide binding to AP2 adaptin; FITC-arrestin peptide / GST-AP2 beads, flow cytometry; AP2 beta2 appendage carries R879A mutation; inhibition, % at 10 µM; hit rate 0.31% among 340,000; AID 504490;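 active = inhibition above a set limit, near 3 SD of compounds lacking own fluorescence, cut at about 54% in these data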;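 note: plate controls were DMSO wells for no effect and 5 µM unlabelled arrestin peptide for full effect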
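test system = AP2 appendage R879A on GSH beads | buffer or medium = PBS plus Tween 20 (0.05%) and BSA (0.1%) | incubation = 12 min plus 1 h, RT | detection = bead flow cytometry, FITC channel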
* hit, by the source's call; i = inactive; . = not tested or not shown. Hits are enriched below; roughly 0.89% of the tested compounds scored in any of these assays.

SMILES | T cell HTS | NTR1 ag | Xi reactivation | beta cell repl | V-ATPase pHluor | Arrestin-AP2 inh
N#CC(C#N)=C1C=CC=CN1/C(=C\c1ccco1)C(=O)c1ccc(-c2ccccc2)cc1 | 318 | . | 15* | . | -5 | 8
Cc1ccc(-c2ccccc2[C@@H]2[C@@H](C#N)N(C(=O)Cc3cccnc3)[C@@H]2CO)cc1 | . | . | 0 | . | . | .
CCOCCCNC(=O)C(c1ccc(C)cc1)N(Cc1cccs1)C(=O)c1ccccn1 (centres undefined) | 760 | 1 | 26* | -1 | -1 | 1
C=CCN1CCCC1CNC(=O)c1cc2[nH]nnc2cc1OC (centres undefined) | 910 | -2 | 0 | -5 | 15* | 19
COc1ccc(/C(O)=C2/C(=O)C(=O)N(Cc3cccnc3)C2c2ccco2)cc1OC (centres undefined) | 48* | -2 | . | -2 | 1 | -1
CC[C@@H]1CC=CC[C@@H](C)Oc2ccccc2C(=O)N(C)[C@H](Cc2ccccc2)C(=O)N1 (mixture of isomers) | . | . | 0 | . | . | .
CCCC(=O)N1CCN(c2ccc(NC(=O)c3cc4ccccc4o3)cc2Cl)CC1 | 141 | 45* | . | -4 | 7 | -10
CCOC(=O)/C=c1\s/c(=C\c2ccc3cc(OC)ccc3c2)c(=O)n1CC(=O)NCc1ccc2c(c1)OCO2 | 264 | 12 | 28* | -5 | -3 | -16
Cc1cc(Br)c(NC(=O)c2c(-c3c(Cl)cccc3Cl)noc2C)c(Br)c1 | 26* | 1 | 0 | 0 | 6 | 27
COc1cccc(N(CC(=O)NCC2CCCO2)C(=O)CNS(=O)(=O)c2ccccc2)c1 (centres undefined) | 524 | 1 | 0 | 8.4* | -3 | 17
Oc1ccc(C[C@@H]2CNCCN2CCc2cc(C(F)(F)F)cc(C(F)(F)F)c2)cc1 | 421 | 7 | 0 | -8 | 0 | 10
COc1ccccc1C(=O)Nc1ccc2c(c1)OC[C@@H](C)N(CC1CC1)C[C@@H](C)[C@@H](OC)CN(C)C2=O | . | . | -1 | . | . | .
COc1ccc(NC(=O)NC2CCCCCCC2)cc1 | 69* | 0 | 0 | 1 | -2 | 1
O=C(CC1NC(=O)NC1=O)Nc1ccc(Cl)cc1 (centres undefined) | 180 | 8 | . | -3 | 5 | -1
COc1ccc(CNC(=O)c2cccc(NC3=NC4CS(=O)(=O)CC4S3)c2)cc1 (centres undefined) | 437 | -2 | 0 | 1 | 19* | 1
CCN(CC)CCNC(=O)c1ccc(NC(=O)c2cccc(S(=O)(=O)Nc3ccc(C)cc3)c2)cc1 | 238 | 0 | 0 | -3 | 2 | 1
CCCCOC(=O)c1ccc(NC(=O)C(=O)NCc2ccncc2)cc1 | 0.0* | 2 | . | -1 | 0 | 6
O=C(CN1C(=O)S/C(=C/c2cccs2)C1=O)N1CCOCC1 | 186 | 0 | . | 2 | 1 | 31
COc1ccc(OCCn2c(=N)n(CCO)c3ccccc32)cc1 | 196 | -2 | . | -1 | -1 | 35
O=C(COc1ccc(-c2nnco2)cc1)N1CCOCC1 | 167 | 0 | 0 | 3 | 15* | 1
COc1ccc(S(=O)(=O)N(C)C[C@@H]2OCCCC[C@@H](C)Oc3ccc(NC(=O)Nc4ccccc4)cc3C(=O)N([C@H](C)CO)C[C@H]2C)cc1 | . | . | 0 | . | . | .
CS(=O)(=O)Nc1ccc2c(c1)[C@@H]1C[C@@H](CC(=O)NCc3ccccc3F)O[C@H](CO)[C@@H]1O2 | . | . | 0 | . | . | .
CCC(=O)N=c1sc2c(OC)ccc(OC)c2n1C | 570 | 3 | 0 | -2 | 5 | 1
Cc1ccc(N2C(=O)c3cccc4c(N)ccc(c34)C2=O)c2cccnc12 | 536 | 16 | 116* | -4 | 0 | 32
COc1ccc(OC)c(S(=O)(=O)Nc2ccc(Oc3ccccc3)cc2)c1 | 411 | 6 | . | -6 | 13* | 23
SMILES | T cell HTS | NTR1 ag | Xi reactivation | beta cell repl | V-ATPase pHluor | Arrestin-AP2 inh
COc1cccc(-n2cc(CNCc3cn(C)nc3-c3ccccc3F)cn2)c1 | 243 | 2 | 0 | -3 | 14* | 26
COc1ccc(OC)c(CCNC(=O)c2ccc(CS(=O)(=O)c3ccc(Br)cc3)o2)c1 | 305 | 0 | 0 | 2 | 2 | 8
Cc1ccc(/C=C2/SC(=S)N(C3CCCCC3)C2=O)o1 | 170 | 2 | 0 | -8 | 5 | 62*
Cc1ccc2nc(-c3cccc(Br)c3)cc(C(=O)NCC3CCCO3)c2c1 (centres undefined) | 404 | 6 | 0 | 2 | -2 | -6
O=[N+]([O-])c1ccc(C=Nc2ccc(Cl)c([N+](=O)[O-])c2)s1 | . | 2 | 0 | -5 | 145* | 6
CCc1c(C)nc(SCC(=O)Nc2nc(-c3ccc(OC)cc3)cs2)[nH]c1=O | 53* | 7 | 0 | -4 | -2 | 7
COc1ccc2c3c([nH]c2c1)[C@H](CO)N(C(=O)Nc1ccccc1F)CC31CN(C(=O)C2CC2)C1 | . | . | 0 | . | . | .
COc1cccc(C#Cc2cnc3c(c2)C(=O)N([C@H](C)CO)C[C@H](C)[C@@H](CN(C)C(C)=O)O3)c1 | . | . | -1 | . | . | .
C/C=C/c1ccc2c(c1)O[C@@H](CN(C)Cc1ccncc1)[C@H](C)CN([C@@H](C)CO)S2(=O)=O | . | . | -1 | . | . | .
NCCC(=O)NCCc1cnc[nH]1 | 168 | -2 | 0 | 0 | 23* | 5
Cc1noc(C)c1S(=O)(=O)Nc1ccc2c(c1)CC(=O)N([C@H](C)CO)C[C@H](C)[C@@H](CN(C)Cc1ccccc1)O2 | . | . | 0 | . | . | .
O=C(NCCc1ccccc1)c1cc2sccc2n1Cc1ccccc1 | 184 | 2 | . | 1 | -1 | 3
O=c1c2ccccc2[nH]c(=S)n1C1CCCCC1 | 128 | 3 | . | -1 | -13 | -1
O=C(C[C@H]1C[C@@H]2c3cc(NC(=O)NC4CCCCC4)ccc3O[C@@H]2[C@H](CO)O1)NC1CCCC1 | . | . | 0 | . | . | .
O=C(CNS(=O)(=O)c1c(F)cc(F)cc1Br)OCC(=O)N1CCCC1=O | 560 | 1 | 1 | 1 | 13* | 6
C[C@H]1CN([C@@H](C)CO)C(=O)c2cc(NC(=O)c3ccncc3)ccc2O[C@H]1CN(C)C(=O)Nc1ccccc1 | . | . | 0 | . | . | .
C/C(=N\Nc1ncnc2sc(C)c(C)c12)c1ccccn1 | 391 | 15 | 85* | -4 | 70* | -3
Cc1ccc(C(=O)Nc2ccc3c(c2)C(=O)N(CC2CCCO2)C3=O)cc1 (centres undefined) | 65* | 2 | 0 | -1 | -1 | 10
